Source: ChEMBL document CHEMBL1817553, “Synthesis and biological evaluation of Matijing-Su derivatives as potent anti-HBV agents” (Bioorg Med Chem, 2011)
Active and inactive are the calls of the source. No cut-off for these calls is given here. Square brackets hold non-standard residues; d marks the D form. Peptide text beside a SMILES is read from it. * marks the point of attachment. Phe(4-NO2) = N[C@@H](Cc1ccc([N+](=O)[O-])cc1)C(=O)O; 4Abz = Nc1ccc(C(=O)O)cc1; Propionyl = CCC(=O)*; Bz = O=C(c1ccccc1)*; ClAc = O=C(CCl)*

Columns and labels:
[1] = Selectivity index, ratio of TC50 for human HepG2(2.2.15) cells to IC50 for HBV
Procedure, shortened: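 Calculated as TC50 (neutral red uptake in 2.2.15 cells) divided by IC50 (HBsAg/HBeAg inhibition by EIA in 2.2.15 cells).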

[2] = Cytotoxicity against human HepG2(2.2.15) cells after 24 hours following 9 days of treatment by neutral red dye uptake assay; type: cell-based; settings: read-out: TC50
Procedure, shortened: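 2.2.15 cells grown to confluence were treated with compound as in the antiviral assay, with untreated controls on each plate. Toxicity was measured by neutral red uptake (absorbance 510 nm, relative to untreated cells) 24 h after 9 days of treatment, giving TC50.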

Hepatitis B virus [3] = assay: Antiviral activity against HBV infected in human HepG2(2.2.15) cells assessed as inhibition of viral DNA replication by measuring HBsAg and HBeAg production after 9 days by EIA; type: functional, organism-based; settings: HepG2 2.2.15, 216 h
Procedure, shortened: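 Confluent 2.2.15 cells in RPMI 1640 with 2% FBS received test compounds daily (medium changed daily) for 8 consecutive days in a second protocol. Cells in the 24-well protocol were seeded at 1.0 × 10⁵ cells/mL in MEM with 10% FBS for 24 h. They were then exposed to drug for 9 days, with medium changed every 3 days. Supernatant HBsAg/HBeAg was read by EIA at days 6 and 9, and the test was run twice.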

Hepatitis B virus [4] = assay: Antiviral activity against HBV infected in human HepG2(2.2.15) cells assessed as inhibition of viral DNA replication by measuring HBsAg and HBeAg production at TC50 after 9 days by EIA; type: functional, organism-based

Row | SMILES | IC50 (Hepatitis B virus [3]) | Selectivity Index [1] | CC50 at 216 h [2] | inhibition (Hepatitis B virus [4])
1 | COC(=O)[C@H](Cc1ccccc1)NC(=O)[C@H](Cc1ccccc1)NC(=O)c1ccc(NC(=O)CCl)cc1 ({ClAc-4Abz}-Phe-Phe-OMe) | – | – | 223 µM | inactive
2 | CCC(=O)Nc1ccc(C(=O)N[C@@H](Cc2ccccc2)C(=O)N[C@@H](Cc2ccc([N+](=O)[O-])cc2)C(=O)OC)cc1 ({Propionyl-4Abz}-Phe-[Phe(4-NO2)]-OMe) | 4.37 µM | 33.53 | 147 µM | –
3 | CCC(=O)Nc1ccc(C(=O)N[C@@H](Cc2ccccc2)C(=O)N[C@@H](Cc2ccccc2)C(=O)OC)cc1 ({Propionyl-4Abz}-Phe-Phe-OMe) | 2.85 µM | 90.45 | 258 µM | –
4 | COC(=O)[C@H](Cc1ccccc1)NC(=O)[C@H](Cc1ccccc1)NC(=O)c1ccc(NC(=O)CN2CCCC2)cc1 | – | – | 106 µM | inactive
5 | CN(C)Cc1ccc(C(=O)N[C@@H](Cc2ccccc2)C(=O)N[C@H](CO)Cc2ccccc2)cc1 | 15.8 µM | 11.84 | 188 µM | –
6 | COC(=O)[C@H](Cc1ccccc1)NC(=O)[C@H](Cc1ccccc1)NC(=O)c1ccncc1 | – | – | 1060 µM | inactive
7 | COC(=O)[C@H](Cc1ccc([N+](=O)[O-])cc1)NC(=O)[C@H](Cc1ccccc1)NC(=O)c1ccncc1 | – | – | 812 µM | inactive
8 | CC(=O)Nc1ccc(C(=O)N[C@@H](Cc2ccc(O)cc2)C(=O)N[C@H](CO)Cc2ccccc2)cc1 | – | – | 749 µM | inactive
9 | COC(=O)[C@H](Cc1ccccc1)NC(=O)[C@H](Cc1ccc(O)cc1)NC(=O)c1ccncc1 | – | – | 219 µM | inactive
10 | CC(=O)OC[C@H](Cc1ccccc1)NC(=O)[C@H](Cc1ccccc1)NC(=O)c1ccc(CN2CCOCC2)cc1 | – | – | 609 µM | inactive
11 | O=C(N[C@@H](Cc1ccc(O)cc1)C(=O)N[C@H](CO)Cc1ccccc1)c1ccncc1 | – | – | 612 µM | inactive
12 | COC(=O)[C@H](Cc1ccc([N+](=O)[O-])cc1)NC(=O)[C@H](Cc1ccc(O)cc1)NC(=O)c1ccncc1 | – | – | 238 µM | inactive
13 | CCOc1ccc(C[C@H](NC(=O)[C@H](Cc2ccccc2)NC(=O)c2ccccc2)C(=O)O)cc1 (Bz-Phe-Tyr(Et)-OH) | – | – | 1010 µM | inactive
14 | COC(=O)[C@H](Cc1ccccc1)NC(=O)[C@H](Cc1ccccc1)NC(=O)c1ccc(OCCN(C)C)cc1 | 105 µM | 4.74 | 497 µM | –
15 | COC(=O)[C@H](Cc1ccccc1)NC(=O)[C@H](Cc1ccccc1)NC(=O)c1ccc(NC(=O)CN(C)C)cc1 | – | – | 111 µM | inactive
16 | CC(=O)OC[C@H](Cc1ccccc1)NC(=O)[C@H](Cc1ccccc1)NC(=O)c1ccc(CN(C)C)cc1 | – | – | 508 µM | inactive

More lines, main results first:

Row | IC50 (Hepatitis B virus [3]) | SMILES | Selectivity Index [1] | CC50 at 216 h [2] | inhibition (Hepatitis B virus [4])
17 | 13.9 µM | O=C(N[C@@H](Cc1ccccc1)C(=O)N[C@H](CO)Cc1ccccc1)c1ccc(CN2CCOCC2)cc1 | 11.25 | 157 µM | –
18 | 64.6 µM | CCCCOc1ccc(C[C@H](NC(=O)[C@H](Cc2ccccc2)NC(=O)c2ccccc2)C(=O)[O-])cc1.[Na+] | 15.2 | 979 µM | –
19 | 174 µM | CCCCOc1ccc(C[C@H](NC(=O)[C@H](Cc2ccccc2)NC(=O)c2ccccc2)C(=O)OC)cc1 | 6.6 | 1150 µM | –
20 | 27.6 µM | CN(C)CCOc1ccc(C(=O)N[C@@H](Cc2ccccc2)C(=O)N[C@H](CO)Cc2ccccc2)cc1 | 11.86 | 327 µM | –
21 | 5.39 µM | COC(=O)[C@H](Cc1ccc(O)cc1)NC(=O)[C@H](Cc1ccccc1)NC(=O)c1ccncc1 | 161.01 | 867 µM | –
22 | 14.1 µM | O=C(N[C@@H](Cc1ccccc1)C(=O)N[C@H](CO)Cc1ccccc1)c1ccc(CN2CCCC2)cc1 | 9.11 | 128 µM | –
23 | 20.5 µM | COc1ccc(C[C@H](NC(=O)[C@H](Cc2ccccc2)NC(=O)c2ccccc2)C(=O)[O-])cc1.[Na+] (Bz-Phe-Tyr(Me)-OH) | 8.99 | 184 µM | –
24 | 0.71 µM | CC(=O)Nc1ccc(C(=O)N[C@@H](Cc2ccccc2)C(=O)N[C@H](CCl)Cc2ccccc2)cc1 | 42.26 | 30.1 µM | –
25 | 28.9 µM | O=C(N[C@@H](Cc1ccccc1)C(=O)N[C@H](CO)Cc1ccccc1)c1ccncc1 | 7.39 | 214 µM | –
26 | 9.06 µM | COC(=O)[C@H](Cc1ccc(O)cc1)NC(=O)[C@H](Cc1ccccc1)NC(=O)c1ccc(NC(C)=O)cc1 (Ac-[4Abz]-Phe-Tyr-OMe) | 85.09 | 771 µM | –
27 | 14 µM | CCOc1ccc(C[C@H](NC(=O)[C@H](Cc2ccccc2)NC(=O)c2ccccc2)C(=O)OC)cc1 (Bz-Phe-Tyr(Et)-OMe) | 58.61 | 818 µM | –
